How the values were obtained:
[1] = tested on: BSA-glycation mediated methylglyoxal (MG); test: Anti-glycation assay: BSA-glycation mediated methylglyoxal; type: biochemical, bovine; settings: for BSA-glycation mediated MG % Inhibition at 500 µM: mean ± SD; for IC50: read-out: BSA-glycation inhibition category by IC50 criteria, category in words
Method in brief: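 Fluorescence anti-glycation assay. BSA (10 mg/mL) was in 0.1 M phosphate buffer pH 7.4 with 0.02% NaN3, and 14 mM methylglyoxal was in phosphate buffer. Test compound in DMSO was preincubated with buffer and methylglyoxal at 37°C for 2 h. BSA was then added and the mix incubated at 37°C for 1 day. Fluorescence (ex 370/em 450 nm) was read against a no-inhibitor blank. Aminoguanidine hydrochloride was the positive control. Triplicate, two independent experiments, mean ± SD.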

α-amylase = target: T1, α-amylase (Sus scrofa, UniProt P00690); test: Inhibitory kinetic analysis; type: biochemical, porcine
T1 sequence (P00690 16-511): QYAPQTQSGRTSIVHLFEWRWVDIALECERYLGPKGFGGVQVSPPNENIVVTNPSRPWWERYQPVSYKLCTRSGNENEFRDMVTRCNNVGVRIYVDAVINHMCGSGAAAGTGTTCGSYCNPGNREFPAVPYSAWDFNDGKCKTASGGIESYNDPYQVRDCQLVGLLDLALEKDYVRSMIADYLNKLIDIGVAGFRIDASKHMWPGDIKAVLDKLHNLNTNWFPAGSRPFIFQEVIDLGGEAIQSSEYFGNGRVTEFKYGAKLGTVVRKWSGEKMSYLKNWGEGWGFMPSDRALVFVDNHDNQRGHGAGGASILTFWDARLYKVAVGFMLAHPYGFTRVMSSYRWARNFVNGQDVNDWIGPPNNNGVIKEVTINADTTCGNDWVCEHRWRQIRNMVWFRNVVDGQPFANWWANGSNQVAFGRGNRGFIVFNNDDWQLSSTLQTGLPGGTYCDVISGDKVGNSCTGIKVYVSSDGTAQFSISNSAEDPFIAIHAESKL
Method in brief: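 Porcine pancreatic α-amylase (type VI-B) in phosphate buffer pH 6.0 with 0.02% NaN3. Enzyme stock was 1 mg/mL and CNP-G3 stock 0.5 mM. Test compound and enzyme were preincubated at 37°C for 10 min, then CNP-G3 was added at varied concentrations for 30 min at 37°C, read at 405 nm. Three inhibitor concentrations were used. Inhibition type came from Lineweaver–Burk plots, Ki and Kis from secondary slope and intercept plots.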

SMILES | IC50 [1] | further results
Cl.N=C(N)NN [Aminoguanidine hydrochloride, reference compound] |  | BSA-glycation mediated MG % Inhibition at 500 µM [1]: 79.66%
O=c1cc(-c2ccc(O)cc2)oc2c(Br)c(O)c(Br)c(O)c12 [Compound F2a, 6,8-Dibromoapigenin] | 10.1 to 100 µM | 
O=c1cc(-c2ccc(O)c(O)c2)oc2cc(O)cc(O)c12 [Compound F3, Luteolin] | 10.1 to 100 µM | 
O=c1cc(-c2ccc(O)c(O)c2)oc2c(Br)c(O)c(Br)c(O)c12 [Compound F3a, 6,8-Dibromoluteolin] | 10.1 to 100 µM | Ki (α-amylase): 0.18 µM; Inhibition type, α-amylase (α-amylase; Lineweaver-Burk plot, CNP-G3): mixed-type
O=c1c(O)c(-c2ccc(O)cc2O)oc2cc(O)cc(O)c12 [Compound F6, Morin] | 100 to 200 µM | 
O=c1c(O)c(-c2ccc(O)c(O)c2)oc2cc(O)cc(O)c12 [Compound F7, Quercetin] | 10.1 to 100 µM | 
O=C1C[C@@H](c2ccc(O)cc2)Oc2cc(O)cc(O)c21 [Compound F11, Naringenin] |  | BSA-glycation mediated MG % Inhibition at 500 µM [1]: 56.89%
O=C1C[C@@H](c2ccc(O)cc2)Oc2c(Br)c(O)c(Br)c(O)c21 [Compound F11a, 6,8-Dibromonaringenin] | 10.1 to 100 µM | 
